Laboratory results reported in ChEMBL document CHEMBL1165909, “Analgesic, anti-pyretic and DNA cleavage studies of novel pyrimidine derivatives of coumarin moiety” (Eur J Med Chem, 2010).
The source made the active and inactive calls. The rule behind the calls is not given here.

What was measured:
[1] = test system: Rattus norvegicus; experiment: Antipyretic activity against brewer's yeast-induced hyperthermia in albino Wistar rat assessed as change in rectal temperature at 300 mg/kg, po after 6 hrs (reference value: 33.44 +/- 0.18 degC); format: functional
[2] = test system: Rattus norvegicus; experiment: Antipyretic activity against brewer's yeast-induced hyperthermia in albino Wistar rat assessed as change in rectal temperature at 300 mg/kg, po after 5 hrs (reference value: 34.36 +/- 0.14 degC); format: functional
[3] = test system: Rattus norvegicus; experiment: Antipyretic activity against brewer's yeast-induced hyperthermia in albino Wistar rat assessed as change in rectal temperature at 300 mg/kg, po after 1 hr (reference value: 33.78 +/- 0.18 degC); format: functional
[4] = test system: Rattus norvegicus; experiment: Antipyretic activity against brewer's yeast-induced hyperthermia in albino Wistar rat assessed as change in rectal temperature at 300 mg/kg, po after 3 hrs (reference value: 32.80 +/- 0.09 degC); format: functional
[5] = test system: Rattus norvegicus; experiment: Acute toxicity in albino Wistar rat assessed as haemorrhagic spots at up to 3 g/kg, po after 24 hrs; format: organism-based; conditions: in vivo, 3000 mg/kg
Summary of the method: (§1)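 Albino rats of either sex, groups of six, dosed from 100 up to 3000 mg kg^-1 body weight. Watched continuously for 8 h for signs such as altered motor activity, ataxia, tremors, convulsions, sedation and lacrimation. Killed at 24 h; stomach, intestine and liver inspected under magnifying lenses for ulcer-haemorrhagic spots.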

[6] = test system: Rattus norvegicus; experiment: Acute toxicity in albino Wistar rat assessed as intestine ulcerhaemorrhagic spots at up to 3 g/kg, po after 24 hrs; format: organism-based; conditions: in vivo, 3000 mg/kg; summary of the method: as §1
[7] = test system: Rattus norvegicus; experiment: Antipyretic activity against brewer's yeast-induced hyperthermia in albino Wistar rat assessed as change in rectal temperature at 100 mg/kg, po after 6 hrs (reference value: 33.44 +/- 0.18 degC); format: functional
[8] = test system: Rattus norvegicus; experiment: Analgesic activity in albino Wistar rat assessed as reaction time required for tail flicking at 25 mg/kg, po after 60 mins by tail-flick method (reference value: 4 +/- 0.360 sec); format: functional
[9] = test system: Rattus norvegicus; experiment: Acute toxicity in albino Wistar rat assessed as tremors at up to 3 g/kg, po after 24 hrs; format: organism-based; conditions: in vivo, 3000 mg/kg; summary of the method: as §1
[10] = test system: Rattus norvegicus; experiment: Acute toxicity in albino Wistar rat assessed as mortality at up to 3 g/kg, po after 24 hrs; format: organism-based; conditions: in vivo, 3000 mg/kg; summary of the method: as §1
[11] = test system: Rattus norvegicus; experiment: Analgesic activity in albino Wistar rat assessed as reaction time required for tail flicking at 25 mg/kg, po after 90 mins by tail-flick method (reference value: 3.87 +/- 0.355 sec); format: functional
[12] = test system: Rattus norvegicus; experiment: Antipyretic activity against brewer's yeast-induced hyperthermia in albino Wistar rat assessed as change in rectal temperature at 100 mg/kg, po after 3 hrs (reference value: 32.80 +/- 0.09 degC); format: functional
[13] = test system: Rattus norvegicus; experiment: Acute toxicity in albino Wistar rat assessed as sedation at up to 3 g/kg, po after 24 hrs; format: organism-based; conditions: in vivo, 3000 mg/kg; summary of the method: as §1
[14] = test system: Rattus norvegicus; experiment: Acute toxicity in albino Wistar rat assessed as stomach ulcerhaemorrhagic spots at up to 3 g/kg, po after 24 hrs; format: organism-based; conditions: in vivo, 3000 mg/kg; summary of the method: as §1
[15] = test system: Rattus norvegicus; experiment: Analgesic activity in albino Wistar rat assessed as reaction time required for tail flicking at 25 mg/kg, po after 30 mins by tail-flick method (reference value: 3.97 +/- 0.287 sec); format: functional
[16] = test system: Rattus norvegicus; experiment: Acute toxicity in albino Wistar rat assessed as convulsion at up to 3 g/kg, po after 24 hrs; format: organism-based; conditions: in vivo, 3000 mg/kg; summary of the method: as §1
[17] = test system: Rattus norvegicus; experiment: Antipyretic activity against brewer's yeast-induced hyperthermia in albino Wistar rat assessed as change in rectal temperature at 100 mg/kg, po after 5 hrs (reference value: 34.36 +/- 0.14 degC); format: functional
[18] = test system: Rattus norvegicus; experiment: Acute toxicity in albino Wistar rat assessed as ulceration at up to 3 g/kg, po after 24 hrs; format: organism-based; conditions: in vivo, 3000 mg/kg; summary of the method: as §1
[19] = test system: Nucleic Acid; experiment: Induction of Escherichia coli DNA cleavage at 25 mg after 24 hrs by agarose gel electrophoresis method; format: nucleic-acid assay
Summary of the method: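 E. coli grown in nutrient broth 24 h at 37 °C. Genomic DNA isolated by SDS lysis, phenol (55 °C, 10 min), chloroform:isoamyl alcohol extraction and ethanol precipitation, dissolved in TAE. Compounds at 1 mg/ml in DMF added to DNA, incubated 2 h at 37 °C. Run on agarose gel at 50 V about 30 min, stained with ethidium bromide, bands compared with DNA marker.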

[20] = test system: Rattus norvegicus; experiment: Antipyretic activity against brewer's yeast-induced hyperthermia in albino Wistar rat assessed as change in rectal temperature at 100 mg/kg, po after 1 hr (reference value: 33.78 +/- 0.18 degC); format: functional

CC(=O)Oc1ccccc1C(=O)O [ASPIRIN]
T [1]: 32.38 °C
T [2]: 32.3 °C
T [3]: 32.82 °C
T [4]: 32 °C

Cc1ccc2c(COc3ccc(-c4cc(-c5ccccc5)nc(O)n4)cc3)cc(=O)oc2c1
Activity [5]: Non-toxic
Activity [6]: Non-toxic
T [7]: 32.4 °C
Time [8]: 6.25 s
Activity [9]: Non-toxic
Activity [10]: Non-toxic
Time [11]: 7.75 s
T [12]: 32.84 °C
Activity [13]: Non-toxic
Activity [14]: Non-toxic
Time [15]: 4.5 s
Activity [16]: Non-toxic
T [17]: 33.1 °C
Activity [18]: Non-toxic
Activity [19]: Active
T [20]: 32.4 °C
